Experimental data: ChEMBL document CHEMBL2434932, “Design, synthesis and biological evaluation of a novel class of potent TGR5 agonists based on a 4-phenyl pyridine scaffold” (Eur J Med Chem, 2013)
Activity calls are given as the source filed them. The calls are words filed in the database; no cut-off is given here.

Tests used:
[1] = target: T1, G-protein coupled bile acid receptor 1 (Homo sapiens, UniProt Q8TDU6); test: Agonist activity at human TGR5 expressed in HEK293 cells assessed CRE-induced luciferase activity after 5.5 hrs by reporter gene assay; assay type: functional, cell-based
T1 sequence (Q8TDU6 whole entry): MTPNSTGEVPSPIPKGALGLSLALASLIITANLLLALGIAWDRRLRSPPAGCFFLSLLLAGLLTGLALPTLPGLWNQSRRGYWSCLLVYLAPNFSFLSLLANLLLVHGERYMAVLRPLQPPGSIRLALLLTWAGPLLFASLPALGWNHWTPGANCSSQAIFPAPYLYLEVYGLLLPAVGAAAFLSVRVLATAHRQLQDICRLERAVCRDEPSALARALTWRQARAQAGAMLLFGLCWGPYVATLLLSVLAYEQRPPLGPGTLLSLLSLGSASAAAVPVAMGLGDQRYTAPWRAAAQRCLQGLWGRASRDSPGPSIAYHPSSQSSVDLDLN

[2] = target: T2, G-protein coupled bile acid receptor 1 (Mus musculus) (UniProt Q80SS6); test: Agonist activity at mouse TGR5 expressed in HEK293 cells assessed CRE-induced luciferase activity after 5.5 hrs by reporter gene assay relative to control; assay type: functional, cell-based; design: concentration or dose not given beside the values
T2 sequence (whole entry): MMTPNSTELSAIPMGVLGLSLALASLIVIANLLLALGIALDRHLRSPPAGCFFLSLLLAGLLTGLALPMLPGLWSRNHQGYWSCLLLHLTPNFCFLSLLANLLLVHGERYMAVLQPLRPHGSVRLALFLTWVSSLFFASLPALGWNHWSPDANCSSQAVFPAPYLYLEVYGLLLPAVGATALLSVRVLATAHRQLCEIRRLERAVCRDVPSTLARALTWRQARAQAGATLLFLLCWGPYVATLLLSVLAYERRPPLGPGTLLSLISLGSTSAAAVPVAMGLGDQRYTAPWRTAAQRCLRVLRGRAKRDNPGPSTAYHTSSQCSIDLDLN
Procedure, shortened: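 HEK293 cells were stably transfected with a human or mouse TGR5 expression plasmid plus a CRE-driven luciferase reporter (pGL4.29). Cells were seeded and incubated overnight in DMEM with 10% FBS at 37 °C in 5% CO2, then exposed in fresh medium to a range of test concentrations. Luciferase read-out. Max effect % was scaled from DMSO vehicle (0%) to the INT-777 reference (100%). EC50 was taken from at least two independent experiments at eight concentrations each, mean ± SD.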

[3] = target: T3, G-protein coupled bile acid receptor 1 (Mus musculus, UniProt Q80SS6); test: Agonist activity at mouse TGR5 expressed in HEK293 cells assessed CRE-induced luciferase activity after 5.5 hrs by reporter gene assay; assay type: functional, cell-based
T3 sequence (Q80SS6 whole entry): T2 sequence (whole entry)
Procedure, shortened: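 HEK293 cells were stably transfected with a human or mouse TGR5 expression plasmid plus a CRE-driven luciferase reporter (pGL4.29). Cells were seeded and incubated overnight in DMEM with 10% FBS at 37 °C in 5% CO2, then exposed in fresh medium to a range of test concentrations. Luciferase read-out. EC50 was taken from at least two independent experiments at eight concentrations each, mean ± SD.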

[4] = target: T4, G-protein coupled bile acid receptor 1 (Homo sapiens) (UniProt Q8TDU6); test: Agonist activity at human TGR5 expressed in HEK293 cells assessed CRE-induced luciferase activity at 10 uM after 5.5 hrs by reporter gene assay; assay type: functional, cell-based
T4 sequence (whole entry): T1 sequence (Q8TDU6 whole entry)

[5] = Cmax in Sprague-Dawley rat at 5 mg/kg, po; assay type: ADME, organism-based; design: dose 5 mg/kg, route oral; conditions: in vivo
Procedure, shortened: (§1)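 Male SD rats, n = 6 per group, dosed orally at 5 mg/kg as a 0.25% CMC-Na formulation. PK parameters were derived by non-compartmental analysis and are reported as mean ± SD.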

[6] = Tmax in Sprague-Dawley rat at 5 mg/kg, po; assay type: ADME, organism-based; design: dose 5 mg/kg, route oral; conditions: in vivo; procedure, shortened: as §1
[7] = test system: Mus musculus; test: Toxicity in oral glucose loaded ICR mouse assessed as effect on size of the gallbladder at 50 mg/kg, po; assay type: organism-based; design: dose 50 mg/kg, route oral; conditions: in vivo
Procedure, shortened: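 Male ICR mice from the OGTT (oral dose 50 mg/kg in 0.25% CMC, n = 7–8 per group) were re-fed for 2 h after the test. The gallbladders were then ligated and removed. Gallbladder size was measured by vernier caliper. Bile weight was taken as the gross weight of gallbladder with bile minus the net gallbladder weight.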

[8] = MRT (0 to infinity) in Sprague-Dawley rat at 5 mg/kg, po; assay type: ADME, organism-based; design: dose 5 mg/kg, route oral; conditions: in vivo; procedure, shortened: as §1
[9] = MRT (0 to t) in Sprague-Dawley rat at 5 mg/kg, po; assay type: ADME, organism-based; design: dose 5 mg/kg, route oral; conditions: in vivo; procedure, shortened: as §1
[10] = AUC (0 to t) in Sprague-Dawley rat at 5 mg/kg, po; assay type: ADME, organism-based; design: dose 5 mg/kg, route oral; conditions: plasma; procedure, shortened: as §1
[11] = test system: Mus musculus; test: Antidiabetic activity in oral glucose loaded ICR mouse assessed as reduction of blood glucose AUC (0 to 120 mins) at 50 mg/kg, po; assay type: functional, organism-based; design: dose 50 mg/kg
Procedure, shortened: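 Male ICR mice were fasted overnight and dosed orally at 50 mg/kg in 0.25% CMC vehicle (n = 7–8 per group), 30 min before an oral glucose load of 4 g/kg. Tail-clip blood glucose was measured before dosing and at 0, 15, 30, 60 and 120 min after the load. AUC0–120 min was calculated by the trapezoidal rule using each animal's 0-min glucose as its baseline.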

[12] = Half life in Sprague-Dawley rat at 5 mg/kg, po; assay type: ADME, organism-based; design: dose 5 mg/kg, route oral; conditions: in vivo; procedure, shortened: as §1
[13] = Clearance in Sprague-Dawley rat at 5 mg/kg, po; assay type: ADME, organism-based; design: dose 5 mg/kg, route oral; conditions: in vivo; procedure, shortened: as §1
[14] = AUC (0 to infinity) in Sprague-Dawley rat at 5 mg/kg, po; assay type: ADME, organism-based; design: dose 5 mg/kg, route oral, time infinity; conditions: plasma; procedure, shortened: as §1

| SMILES | EC50 [1] | Activity [2] | EC50 [3] | also measured |
| --- | --- | --- | --- | --- |
| CCCN(Cc1cnccc1-c1ccccc1F)C(C#N)c1cc(C(F)(F)F)cc(C(F)(F)F)c1 (racemic) | 466 nM |  |  |  |
| O=C(c1ccccc1)N(Cc1cnccc1-c1ccccc1F)S(=O)(=O)c1cc(C(F)(F)F)cc(C(F)(F)F)c1 | 31 nM | 144% | 850 nM |  |
| N#CC(NCc1cnccc1-c1ccccc1)c1cc(C(F)(F)F)cc(C(F)(F)F)c1 (racemic) | 61 nM | 120% | 370 nM |  |
| CC(=O)N(Cc1cc(C(F)(F)F)cc(C(F)(F)F)c1)Cc1cnccc1-c1ccccc1 | 910 nM |  |  |  |
| O=C1COc2nccc(-c3ccccc3F)c2CN1Cc1cc(C(F)(F)F)cc(C(F)(F)F)c1 |  | 130% |  |  |
| N#CC(NCc1cnccc1-c1c(F)cccc1F)c1cc(C(F)(F)F)cc(C(F)(F)F)c1 (racemic) | 51 nM | 123% | 100 nM |  |
| O=S(=O)(NCc1c(-c2ccccc2F)ccnc1-c1ccccc1)c1cc(C(F)(F)F)cc(C(F)(F)F)c1 |  |  |  | Activity [4]: 18% |
| O=S(=O)(NCc1c(-c2ccccc2F)ccnc1Cl)c1cc(C(F)(F)F)cc(C(F)(F)F)c1 | 406 nM |  |  |  |
| CC(NCc1cnccc1-c1ccccc1F)c1cc(C(F)(F)F)cc(C(F)(F)F)c1 (racemic) | 204 nM | 117% | 2040 nM |  |
| CCOc1nccc(-c2ccccc2F)c1CNS(=O)(=O)c1cc(C(F)(F)F)cc(C(F)(F)F)c1 |  |  |  | Activity [4]: 18% |
| O=C(C1CCCCC1)N(Cc1cc(C(F)(F)F)cc(C(F)(F)F)c1)Cc1cnccc1-c1ccccc1 |  |  |  | Activity [4]: 19% |
| CCC(NCc1cnccc1-c1ccccc1F)c1cc(C(F)(F)F)cc(C(F)(F)F)c1 (racemic) | 384 nM |  |  |  |
| N#CC(c1cc(C(F)(F)F)cc(C(F)(F)F)c1)N(Cc1ccco1)Cc1cnccc1-c1ccccc1F (racemic) | 892 nM |  |  |  |
| COC(=O)C(NCc1cnccc1-c1ccccc1F)c1cc(C(F)(F)F)cc(C(F)(F)F)c1 (stereo unspecified) | 440 nM |  |  |  |
| O=S(=O)(c1cc(C(F)(F)F)cc(C(F)(F)F)c1)N(Cc1ccccc1)Cc1cnccc1-c1ccccc1F | 2100 nM |  |  |  |
| O=C(c1ccco1)N(Cc1cc(C(F)(F)F)cc(C(F)(F)F)c1)Cc1cnccc1-c1ccccc1 | 470 nM |  |  |  |
| N#CC(NCc1cnccc1-c1ccccc1F)c1cc(C(F)(F)F)cc(C(F)(F)F)c1 (racemic) | 35 nM | 121% | 150 nM | Cmax [5]: 16.3 ng/mL; Tmax [6]: 1.9 h; Activity [7]: Non-toxic; MRT inf [8]: 3.6 h; MRT last [9]: 2.6 h; AUC(0-t) [10]: 49.1 ng·h/mL; Activity [11]: inactive; half-life [12]: 2.3 h; CL/F [13]: 1520 mL/min/kg; AUC(0-inf) [14]: 55 ng·h/mL |
| CCC(=O)N(Cc1cc(C(F)(F)F)cc(C(F)(F)F)c1)Cc1cnccc1-c1ccccc1 | 1270 nM |  |  |  |
| NCc1cnccc1-c1ccccc1F |  |  |  | Activity [4]: 1% |

| SMILES | EC50 [1] | Activity [2] | EC50 [3] | also measured |
| --- | --- | --- | --- | --- |
| O=S(=O)(NCc1cnccc1-c1ccccc1F)c1cc(C(F)(F)F)cc(C(F)(F)F)c1 | 63 nM | 148% | 820 nM |  |
| O=C(c1ccoc1)N(Cc1cc(C(F)(F)F)cc(C(F)(F)F)c1)Cc1cnccc1-c1ccccc1 | 320 nM |  |  |  |
| O=C(NCc1cnccc1-c1ccccc1F)c1cc(C(F)(F)F)cc(C(F)(F)F)c1 |  |  |  | Activity [4]: 46% |
| Fc1ccccc1-c1ccncc1CNCc1cc(C(F)(F)F)cc(C(F)(F)F)c1 | 458 nM |  |  |  |
| CC(c1cc(C(F)(F)F)cc(C(F)(F)F)c1)N(Cc1cnccc1-c1ccccc1)C(=O)c1ccco1 (racemic) | 310 nM | 119% | 1180 nM |  |
| CCC(c1cc(C(F)(F)F)cc(C(F)(F)F)c1)N(Cc1cnccc1-c1ccccc1)C(=O)c1ccco1 (racemic) | 1230 nM |  |  |  |
| O=C(c1ccccc1)N(Cc1cc(C(F)(F)F)cc(C(F)(F)F)c1)Cc1cnccc1-c1ccccc1 | 350 nM |  |  |  |
| O=C(c1ccsc1)N(Cc1cc(C(F)(F)F)cc(C(F)(F)F)c1)Cc1cnccc1-c1ccccc1 | 120 nM | 111% | 230 nM |  |
| O=C(c1ccsc1)N(Cc1cnccc1-c1ccccc1F)S(=O)(=O)c1cc(C(F)(F)F)cc(C(F)(F)F)c1 | 53 nM | 146% | 1090 nM |  |
| O=C(c1ccc(Cl)cc1)N(Cc1cc(C(F)(F)F)cc(C(F)(F)F)c1)Cc1cnccc1-c1ccccc1 | 7430 nM |  |  |  |
| CC[C@H]1[C@@H](O)[C@@H]2[C@H](C[C@H](O)[C@]3(C)[C@@H]([C@H](C)C[C@H](C)C(=O)O)CC[C@@H]23)[C@@]2(C)CC[C@@H](O)C[C@@H]12 |  | 100% |  |  |
| O=C(c1ccncc1)N(Cc1cc(C(F)(F)F)cc(C(F)(F)F)c1)Cc1cnccc1-c1ccccc1 | 4080 nM |  |  |  |
| O=S(=O)(NCc1cnccc1-c1c(F)cccc1F)c1cc(C(F)(F)F)cc(C(F)(F)F)c1 | 62 nM | 123% | 550 nM |  |
| FC(F)(F)c1cc(CNCc2cnccc2-c2ccccc2)cc(C(F)(F)F)c1 | 580 nM |  |  |  |
| O=C(c1ccco1)N(Cc1cc(C(F)(F)F)cc(C(F)(F)F)c1)Cc1cnccc1-c1ccccc1F | 500 nM |  |  |  |
| O=C(O)C(NCc1cnccc1-c1ccccc1F)c1cc(C(F)(F)F)cc(C(F)(F)F)c1 (stereo unspecified) |  |  |  | Activity [4]: 16% |
| O=C(c1cccs1)N(Cc1cc(C(F)(F)F)cc(C(F)(F)F)c1)Cc1cnccc1-c1ccccc1 | 260 nM | 127% | 300 nM |  |
| O=C(c1ccco1)N(Cc1cnccc1-c1ccccc1F)S(=O)(=O)c1cc(C(F)(F)F)cc(C(F)(F)F)c1 | 32 nM | 139% | 910 nM |  |
